# Measured values taken from ChEMBL document CHEMBL3739352, “Anticonvulsant activity, crystal structures, and preliminary safety evaluation of N-trans-cinnamoyl derivatives of selected (un)modified aminoalkanols” (Eur J Med Chem, 2016).
# Active and inactive are the calls of the source. No cut-off for these calls is given here.
# Tests used:
# [1] = tested on: Rattus norvegicus; assay: Neurotoxicity in Sprague-Dawley rat at 30 mg/kg, po after 4 hrs; type: toxicity, organism-based; details: in vivo
# Method in brief: (§1)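 Sprague-Dawley rats were given 30 mg/kg orally in 0.5% methylcellulose. Neurotoxicity was checked at 0.25, 0.5, 1.0, 2.0 and 4 h after dosing. Results are given as number of rats showing neurotoxicity/number tested.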
# [2] = tested on: Rattus norvegicus; assay: Neurotoxicity in Sprague-Dawley rat at 30 mg/kg, po after 2 hrs; type: toxicity, organism-based; details: in vivo; method in brief: as §1
# [3] = tested on: Rattus norvegicus; assay: Neurotoxicity in Sprague-Dawley rat at 30 mg/kg, po after 1 hr; type: toxicity, organism-based; details: in vivo; method in brief: as §1
# [4] = tested on: Rattus norvegicus; assay: Neurotoxicity in Sprague-Dawley rat at 30 mg/kg, po after 0.25 hrs; type: toxicity, organism-based; details: in vivo; method in brief: as §1
# [5] = tested on: Rattus norvegicus; assay: Neurotoxicity in Sprague-Dawley rat at 30 mg/kg, po after 0.5 hrs; type: toxicity, organism-based; details: in vivo; method in brief: as §1
# [6] = tested on: Rattus norvegicus; assay: Anticonvulsant activity in Sprague-Dawley rat assessed as protection against maximal electroshock-induced seizures at 30 mg/kg, po after 4 hrs; type: functional, organism-based
# Method in brief: (§2)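 Sprague-Dawley rats were given 30 mg/kg p.o. in 0.5% methylcellulose. Maximal electroshock was applied at 0.25, 0.5, 1.0, 2.0 and 4 h after dosing. Results are reported as number of rats protected / number tested.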
# [7] = tested on: Rattus norvegicus; assay: Anticonvulsant activity in Sprague-Dawley rat assessed as protection against maximal electroshock-induced seizures at 30 mg/kg, po after 2 hrs; type: functional, organism-based; method in brief: as §2
# [8] = tested on: Rattus norvegicus; assay: Anticonvulsant activity in Sprague-Dawley rat assessed as protection against maximal electroshock-induced seizures at 30 mg/kg, po after 1 hr; type: functional, organism-based; method in brief: as §2
# [9] = tested on: Rattus norvegicus; assay: Anticonvulsant activity in Sprague-Dawley rat assessed as protection against maximal electroshock-induced seizures at 30 mg/kg, po after 0.5 hrs; type: functional, organism-based; method in brief: as §2
# [10] = tested on: Rattus norvegicus; assay: Anticonvulsant activity in Sprague-Dawley rat assessed as protection against maximal electroshock-induced seizures at 30 mg/kg, po after 0.25 hrs; type: functional, organism-based; method in brief: as §2
# [11] = tested on: Mus musculus; assay: Neurotoxicity in albino Carworth Farms No.1 mouse at 300 mg/kg, ip after 0.5 hrs by rotarod test; type: toxicity, organism-based; details: in vivo
# Method in brief: (§3)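 Mice (albino Carworth Farms No.1) were dosed i.p. at 30, 100 or 300 mg/kg in 0.5% methylcellulose. They were tested 0.5 and 4 h later on a 1-inch knurled rod rotating at 6 rpm. Neurotoxicity was scored if a mouse could not stay on the rod for at least 1 min in each of three trials. Results are given as animals toxic/animals tested, with deaths noted.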
# [12] = tested on: Mus musculus; assay: Neurotoxicity in albino Carworth Farms No.1 mouse at 100 mg/kg, ip after 0.5 hrs by rotarod test; type: toxicity, organism-based; details: in vivo; method in brief: as §3
# [13] = tested on: Mus musculus; assay: Anticonvulsant activity in albino Carworth Farms No.1 mouse assessed as protection against subcutaneous dosed pentetrazol-induced seizures at 300 mg/kg, ip after 4 hrs; type: functional, organism-based
# Method in brief: (§4)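 Mouse i.p. screen in Carworth Farms No.1 albino mice at 30, 100 or 300 mg/kg in 0.5% methylcellulose. Testing was at 0.5 and 4 h after injection, by maximal electroshock or by subcutaneous pentetrazol challenge. Scoring was number protected / number used.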
# [14] = tested on: Mus musculus; assay: Neurotoxicity in albino Carworth Farms No.1 mouse at 30 mg/kg, ip after 0.5 hrs by rotarod test; type: toxicity, organism-based; details: in vivo; method in brief: as §3
# [15] = tested on: Mus musculus; assay: Anticonvulsant activity in albino Carworth Farms No.1 mouse assessed as protection against subcutaneous dosed pentetrazol-induced seizures at 300 mg/kg, ip after 0.5 hrs; type: functional, organism-based; method in brief: as §4
# [16] = tested on: Mus musculus; assay: Anticonvulsant activity in albino Carworth Farms No.1 mouse assessed as protection against subcutaneous dosed pentetrazol-induced seizures at 100 mg/kg, ip after 4 hrs; type: functional, organism-based; method in brief: as §4
# [17] = tested on: Mus musculus; assay: Anticonvulsant activity in albino Carworth Farms No.1 mouse assessed as protection against subcutaneous dosed pentetrazol-induced seizures at 100 mg/kg, ip after 0.5 hrs; type: functional, organism-based; method in brief: as §4
# [18] = tested on: Mus musculus; assay: Anticonvulsant activity in albino Carworth Farms No.1 mouse assessed as protection against subcutaneous dosed pentetrazol-induced seizures at 30 mg/kg, ip after 4 hrs; type: functional, organism-based; method in brief: as §4
# [19] = tested on: Mus musculus; assay: Anticonvulsant activity in albino Carworth Farms No.1 mouse assessed as protection against subcutaneous dosed pentetrazol-induced seizures at 30 mg/kg, ip after 0.5 hrs; type: functional, organism-based; method in brief: as §4
# [20] = tested on: Mus musculus; assay: Anticonvulsant activity in albino Carworth Farms No.1 mouse assessed as protection against maximal electroshock-induced seizures at 300 mg/kg, ip after 4 hrs; type: functional, organism-based; method in brief: as §4
# [21] = tested on: Mus musculus; assay: Anticonvulsant activity in albino Carworth Farms No.1 mouse assessed as protection against maximal electroshock-induced seizures at 300 mg/kg, ip after 0.5 hrs; type: functional, organism-based; method in brief: as §4
# [22] = tested on: Mus musculus; assay: Anticonvulsant activity in albino Carworth Farms No.1 mouse assessed as protection against maximal electroshock-induced seizures at 100 mg/kg, ip after 4 hrs; type: functional, organism-based; method in brief: as §4
# [23] = tested on: Mus musculus; assay: Anticonvulsant activity in albino Carworth Farms No.1 mouse assessed as protection against maximal electroshock-induced seizures at 100 mg/kg, ip after 0.5 hrs; type: functional, organism-based; method in brief: as §4
# [24] = tested on: Mus musculus; assay: Anticonvulsant activity in albino Carworth Farms No.1 mouse assessed as protection against maximal electroshock-induced seizures at 30 mg/kg, ip after 0.5 hrs; type: functional, organism-based; method in brief: as §4
# [25] = tested on: Mus musculus; assay: Anticonvulsant activity in albino Carworth Farms No.1 mouse assessed as protection against maximal electroshock-induced seizures at 30 mg/kg, ip after 4 hrs; type: functional, organism-based; method in brief: as §4
# [26] = tested on: Mus musculus; assay: Neurotoxicity in albino Carworth Farms No.1 mouse at 30 mg/kg, ip after 4 hrs by rotarod test; type: toxicity, organism-based; details: in vivo; method in brief: as §3
# [27] = tested on: Mus musculus; assay: Neurotoxicity in albino Carworth Farms No.1 mouse at 100 mg/kg, ip after 4 hrs by rotarod test; type: toxicity, organism-based; details: in vivo; method in brief: as §3
# [28] = tested on: Mus musculus; assay: Neurotoxicity in albino Carworth Farms No.1 mouse at 300 mg/kg, ip after 4 hrs by rotarod test; type: toxicity, organism-based; details: in vivo; method in brief: as §3
# [29] = Lipophilicity of the compound using 95% methanol in water at 1 mg/ml by RT-TLC analysis; type: physicochemical; details: buffer
# Method in brief: (§5)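 Reversed-phase TLC with a methanol–water mobile phase at the stated methanol content (v/v). Compounds were spotted from 1 mg/mL methanol solutions after 1 h chamber saturation and located under UV light. Rf was measured and RM = log(1/Rf − 1) calculated.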
# [30] = Lipophilicity of the compound using 90% methanol in water at 1 mg/ml by RT-TLC analysis; type: physicochemical; details: buffer; method in brief: as §5
# [31] = Lipophilicity of the compound using 85% methanol in water at 1 mg/ml by RT-TLC analysis; type: physicochemical; details: buffer; method in brief: as §5
# [32] = Lipophilicity of the compound using 75% methanol in water at 1 mg/ml by RT-TLC analysis; type: physicochemical; details: buffer; method in brief: as §5
# [33] = Lipophilicity of the compound using 65% methanol in water at 1 mg/ml by RT-TLC analysis; type: physicochemical; details: buffer; method in brief: as §5
# [34] = Lipophilicity of the compound at 1 mg/ml by RT-TLC analysis relative to 0% methanol; type: physicochemical; details: methanol/water
# Method in brief: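 Reversed-phase TLC used methanol–water mobile phases of 95–65% methanol. Compounds were applied from 1 mg/mL methanol solutions after 1 h chamber saturation, with UV detection. RM = log(1/Rf − 1) was calculated at each methanol level and extrapolated linearly (RM = RM0 + bC) to 0% methanol to give RM0.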
# [35] = Hepatotoxicity against human HepG2 cells assessed as cell viability at 10 uM after 24 hrs by MTT assay relative to control; type: toxicity, cell-based; details: read-out: Activity
# Method in brief: (§6)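 HepG2 cells (EMEM, 10% FBS, 37 °C, 5% CO₂) were seeded at 1 × 10⁴ per well and cultured overnight. They were then exposed to increasing compound concentrations for 24 h. MTT reagent was added for 3 h and formazan crystals dissolved before reading. Data are mean ± SD of at least three independent experiments, relative to untreated control.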
# [36] = Hepatotoxicity against human HepG2 cells assessed as cell viability at 25 uM after 24 hrs by MTT assay relative to control; type: toxicity, cell-based; details: read-out: Activity; method in brief: as §6
# [37] = Hepatotoxicity against human HepG2 cells assessed as cell viability at 50 uM after 24 hrs by MTT assay relative to control
# [38] = Hepatotoxicity against human HepG2 cells assessed as cell viability at 100 uM after 24 hrs by MTT assay relative to control
# [39] = in vitro; details: human, HepG2 cells
# [40] = in vitro; details: human, HepG2 cells; remark: listed apart in the source
# [41] = in vitro; details: human, HepG2 cells; remark: listed apart in the source
# [42] = in vitro; details: human, HepG2 cells; remark: listed apart in the source
# [43] = tested on: Mus musculus; assay: Anticonvulsant activity in ip dosed albino Carworth Farms No.1 mouse assessed as protection against subcutaneous dosed pentetrazol-induced seizures after 0.25 hrs; type: functional; details: Carworth Farms No.1, 0.25 h
# Method in brief: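 Quantitative i.p. evaluation in Carworth Farms No.1 albino mice, with graded doses in 0.5% methylcellulose. MES, scPTZ or 6-Hz (32 mA) seizure tests were run at 0.25 h.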
# [44] = tested on: Rattus norvegicus; assay: Anticonvulsant activity in po dosed Sprague-Dawley rat assessed as protection against subcutaneous dosed pentetrazol-induced seizures after 0.5 hrs; type: functional
# Method in brief: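 Sprague-Dawley rats received graded oral doses suspended or dissolved in 0.5% methylcellulose. Challenge was maximal electroshock or subcutaneous pentetrazol at the stated time after dosing.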
Structure (SMILES),Activity [1],Activity [2],Activity [3],Activity [4],Activity [5],Activity [6],Activity [7],Activity [8],Activity [9],Activity [10],Activity [11],Activity [12],Activity [13],Activity [14],Activity [15],Activity [16],Activity [17],Activity [18],Activity [19],Activity [20],also measured
CC(=O)OCC(C)NC(=O)/C=C/c1ccccc1 (racemic),Non-toxic,Non-toxic,Non-toxic,Non-toxic,Non-toxic,inactive,inactive,inactive,inactive,inactive,Non-toxic,Non-toxic,inactive,Non-toxic,inactive,inactive,inactive,inactive,inactive,inactive,Activity [21]: Active; Activity [22]: inactive; Activity [23]: Active; Activity [24]: inactive; Activity [25]: inactive; Activity [26]: Non-toxic; Activity [27]: Non-toxic; Activity [28]: Non-toxic; Rm [29]: -0.58; Rm [30]: -0.48; Rm [31]: -0.21; Rm [32]: -0.07; Rm [33]: 0.19; Rm [34]: 1.88
COc1cccc2c1C(=O)c1c(O)c3c(c(O)c1C2=O)C[C@@](O)(C(=O)CO)C[C@@H]3O[C@H]1C[C@H](N)[C@H](O)[C@H](C)O1 [DOXORUBICIN],,,,,,,,,,,,,,,,,,,,,"viability at 24 h, 10 µM [35]: 77.4%; viability at 24 h, 25 µM [36]: 65.3%; viability at 24 h, 50 µM [37]: 51.6%; viability at 24 h, 100 µM [38]: 44.9%; viability at 24 h, 10 µM [39]: 91%; viability at 24 h, 25 µM [40]: 83%; viability at 24 h, 50 µM [41]: 75%; viability at 24 h, 100 µM [42]: 48%"
CC(=O)OC(C)CNC(=O)/C=C/c1ccccc1 (racemic),Non-toxic,Non-toxic,Non-toxic,Non-toxic,Non-toxic,inactive,inactive,inactive,inactive,inactive,Non-toxic,Non-toxic,inactive,Non-toxic,Active,inactive,inactive,inactive,inactive,Active,Activity [21]: Active; Activity [22]: inactive; Activity [23]: inactive; Activity [24]: inactive; Activity [25]: inactive; Activity [26]: Non-toxic; Activity [27]: Non-toxic; Activity [28]: Non-toxic; Rm [29]: -0.58; Rm [30]: -0.48; Rm [31]: -0.19; Rm [32]: -0.1; Rm [33]: 0.25; Rm [34]: 2.003
NC(=O)N1c2ccccc2C=Cc2ccccc21 [CARBAMAZEPINE],,,,,,,,,,,,,,,,,,,,,ED50 [43]: > 50 mg/kg; ED50 [44]: > 250 mg/kg
